Assay results reported in ChEMBL document CHEMBL3400011, “Canthinone alkaloids are novel protein tyrosine phosphatase 1B inhibitors” (Bioorg Med Chem Lett, 2015).

Key:
[1] = molecular target: T1, Tyrosine-protein phosphatase non-receptor type 1 (Homo sapiens) (UniProt P18031); test: Inhibition of PTP1B (unknown origin) assessed as inhibition rate at 100 uM
T1 sequence (whole entry): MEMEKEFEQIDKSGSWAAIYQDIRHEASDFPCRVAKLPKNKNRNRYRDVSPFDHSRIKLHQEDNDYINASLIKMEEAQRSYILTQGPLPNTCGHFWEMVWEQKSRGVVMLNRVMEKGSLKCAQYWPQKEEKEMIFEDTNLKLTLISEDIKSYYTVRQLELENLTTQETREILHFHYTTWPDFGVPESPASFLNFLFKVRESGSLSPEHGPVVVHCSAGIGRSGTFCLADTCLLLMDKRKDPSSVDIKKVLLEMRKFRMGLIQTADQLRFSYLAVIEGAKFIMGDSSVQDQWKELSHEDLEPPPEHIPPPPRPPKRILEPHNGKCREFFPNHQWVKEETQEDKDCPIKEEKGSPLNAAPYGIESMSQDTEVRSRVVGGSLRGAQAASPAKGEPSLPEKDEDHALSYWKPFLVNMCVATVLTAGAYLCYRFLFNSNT
How it was run: (§1)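 PTP1B enzymatic assay with RK-682 as the positive control. For the single-point screen, compounds were tested at a final 100 µM. For dose–response, inhibition was measured over a range of compound concentrations, and IC50 was obtained by regression analysis.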

[2] = molecular target: Dual specificity protein phosphatase 3 (Homo sapiens) (UniProt P51452); test: Inhibition of VHR (unknown origin) assessed as inhibition rate at 75 uM
Sequence of Dual specificity protein phosphatase 3 (Homo sapiens) (P51452 whole entry, looked up): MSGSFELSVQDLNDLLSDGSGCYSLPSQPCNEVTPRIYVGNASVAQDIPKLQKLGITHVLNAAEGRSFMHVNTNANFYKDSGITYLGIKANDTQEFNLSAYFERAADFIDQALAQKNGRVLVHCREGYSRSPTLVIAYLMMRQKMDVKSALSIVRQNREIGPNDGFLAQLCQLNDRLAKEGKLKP

[3] = molecular target: T2, Tyrosine-protein phosphatase non-receptor type 11 (Homo sapiens) (UniProt Q06124); test: Inhibition of SHP2 (unknown origin) assessed as inhibition rate at 75 uM
T2 sequence (whole entry): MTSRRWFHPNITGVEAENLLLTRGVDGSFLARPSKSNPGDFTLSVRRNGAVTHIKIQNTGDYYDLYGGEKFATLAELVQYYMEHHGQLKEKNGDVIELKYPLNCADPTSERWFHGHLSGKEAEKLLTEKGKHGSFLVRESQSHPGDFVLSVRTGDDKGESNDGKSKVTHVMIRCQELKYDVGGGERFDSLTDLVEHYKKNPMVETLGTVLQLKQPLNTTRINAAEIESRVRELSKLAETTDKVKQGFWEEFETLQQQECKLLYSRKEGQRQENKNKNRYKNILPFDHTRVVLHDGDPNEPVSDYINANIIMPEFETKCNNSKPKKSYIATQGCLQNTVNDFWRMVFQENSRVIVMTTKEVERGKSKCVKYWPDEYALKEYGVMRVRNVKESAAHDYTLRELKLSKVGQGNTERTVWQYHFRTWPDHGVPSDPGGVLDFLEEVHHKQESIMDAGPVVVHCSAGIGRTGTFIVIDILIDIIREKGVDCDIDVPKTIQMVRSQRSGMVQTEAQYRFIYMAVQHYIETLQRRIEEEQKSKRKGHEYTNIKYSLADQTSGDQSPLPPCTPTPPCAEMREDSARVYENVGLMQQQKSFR

[4] = molecular target: T3, Tyrosine-protein phosphatase non-receptor type 1 (Homo sapiens, UniProt P18031); test: Inhibition of PTP1B (unknown origin); how it was run: as §1
T3 sequence (P18031 whole entry): T1 sequence (whole entry)

[5] = molecular target: Tyrosine-protein phosphatase non-receptor type 6 (Homo sapiens) (UniProt P29350); test: Inhibition of SHP1 (unknown origin) assessed as inhibition rate at 75 uM
Sequence of Tyrosine-protein phosphatase non-receptor type 6 (Homo sapiens) (P29350 whole entry): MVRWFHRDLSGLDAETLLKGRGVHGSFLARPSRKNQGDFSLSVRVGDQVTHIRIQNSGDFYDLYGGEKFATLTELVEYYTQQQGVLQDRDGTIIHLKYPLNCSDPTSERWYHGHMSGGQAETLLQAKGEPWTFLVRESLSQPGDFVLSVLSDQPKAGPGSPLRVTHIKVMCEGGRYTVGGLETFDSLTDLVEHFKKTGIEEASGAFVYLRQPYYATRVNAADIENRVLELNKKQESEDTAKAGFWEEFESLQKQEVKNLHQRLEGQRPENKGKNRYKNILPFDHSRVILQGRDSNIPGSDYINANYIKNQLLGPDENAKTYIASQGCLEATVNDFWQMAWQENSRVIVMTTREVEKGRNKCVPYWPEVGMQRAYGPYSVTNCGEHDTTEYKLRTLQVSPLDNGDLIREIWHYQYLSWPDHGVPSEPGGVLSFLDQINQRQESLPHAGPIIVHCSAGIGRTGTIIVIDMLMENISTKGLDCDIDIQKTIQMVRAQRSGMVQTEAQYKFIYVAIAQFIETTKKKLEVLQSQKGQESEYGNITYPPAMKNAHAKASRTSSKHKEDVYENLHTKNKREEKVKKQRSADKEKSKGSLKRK

[6] = molecular target: T3, Tyrosine-protein phosphatase non-receptor type 1; test: Non-competitive inhibition of PTP1B (unknown origin) assessed as hydrolysis of para-nitrophenylphosphate by Lineweaver-Burk plot
How it was run: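 Kinetic study of PTP1B varying both compound and p-nitrophenylphosphate substrate concentrations. Mode was read from Lineweaver–Burk plots. Slopes from those plots were replotted against compound concentration (secondary plot), and Ki was calculated from that plot.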

[7] = species on record: Homo sapiens; test: Ratio of inhibition rate for PTP1B (unknown origin) at 75 uM to inhibition rate for VHR (unknown origin) at 75 uM
[8] = molecular target: T4, Tyrosine-protein phosphatase non-receptor type 2 (Homo sapiens) (UniProt P17706); test: Inhibition of TCPTP (unknown origin) assessed as inhibition rate at 75 uM
T4 sequence (whole entry): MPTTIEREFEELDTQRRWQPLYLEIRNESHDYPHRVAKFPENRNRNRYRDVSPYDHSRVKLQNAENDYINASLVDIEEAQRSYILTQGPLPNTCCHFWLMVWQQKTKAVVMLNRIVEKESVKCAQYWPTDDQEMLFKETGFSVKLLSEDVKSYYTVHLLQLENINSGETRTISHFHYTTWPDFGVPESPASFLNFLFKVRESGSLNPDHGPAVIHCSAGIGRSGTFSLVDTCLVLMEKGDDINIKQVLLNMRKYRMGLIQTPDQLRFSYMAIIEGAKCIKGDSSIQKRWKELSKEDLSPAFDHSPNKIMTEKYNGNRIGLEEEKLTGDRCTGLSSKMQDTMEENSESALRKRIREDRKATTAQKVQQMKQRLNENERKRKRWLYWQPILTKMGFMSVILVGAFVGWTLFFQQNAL

[9] = species on record: Homo sapiens; test: Ratio of inhibition rate for PTP1B (unknown origin) at 75 uM to inhibition rate for TCPTP (unknown origin) at 75 uM
[10] = species on record: Homo sapiens; test: Ratio of inhibition rate for PTP1B (unknown origin) at 75 uM to inhibition rate for SHP1 (unknown origin) at 75 uM
[11] = species on record: Homo sapiens; test: Ratio of inhibition rate for PTP1B (unknown origin) at 75 uM to inhibition rate for SHP2 (unknown origin) at 75 uM
[12] = molecular target: T1, Tyrosine-protein phosphatase non-receptor type 1 (Homo sapiens); test: Inhibition of PTP1B (unknown origin) assessed as inhibition rate at 75 uM

## C(=C\c1nccc2c1[nH]c1ccccc12)/c1ccccc1
[1]
  inhibition: 15%

## COc1cnc(C(O)CO)c2[nH]c3ccccc3c12 (stereo not given)
[1]
  inhibition: 10.5%

## O=c1c(CO)cc2nccc3c4ccccc4n1c23
[1]
  inhibition: 33.8%

## NC(=O)c1nccc2c1[nH]c1ccccc12
[1]
  inhibition: 20.3%

## O=C(O)c1nccc2c1[nH]c1ccccc12
[1]
  inhibition: 28.5%

## O=c1ccc2c3c(cc[n+]2[O-])c2ccccc2n13
[1]
  inhibition: 50.9%

## COCc1nccc2c1[nH]c1ccccc12
[1]
  inhibition: 27.4%

## COc1c(OC(C)=O)c(=O)n2c3ccccc3c3cc(OC(C)=O)nc1c32
[1]
  inhibition: 41.7%

## COc1cnc(C(C)=O)c2[nH]c3ccccc3c12
[1]
  inhibition: 21.6%

## O=C1NC(=O)c2[nH]c3ccccc3c2C1=O
[1]
  inhibition: 80.7%

## Oc1nccc2c1[nH]c1ccccc12
[1]
  inhibition: 8.5%

## O=C(O)c1cc2c([nH]c3ccccc32)c(-c2cccc3c2OCO3)n1
[1]
  inhibition: 19.8%

## COc1c(OC)c2c3c(cc[n+]2[O-])c2ccccc2n3c1=O
[1]
  inhibition: 14.8%

## COc1cccc2c1[nH]c1c(CCC(OC)C(=O)c3nccc4c3[nH]c3ccccc34)ncc(OC)c12 (stereo not given)
[1]
  inhibition: 44.1%

## COc1c2n(C)ccc3c-2n(c(=O)c1=O)c1ccccc31
[1]
  inhibition: 76.6%

## CCc1nccc2c1[nH]c1ccccc12
[1]
  inhibition: 30.2%

## COc1c(O)c(=O)n2c3ccccc3c3cc(=O)n(C)c1c32
[1]
  inhibition: 26.3%

## COc1cnc(C(OC)OC(C)=O)c2[nH]c3ccccc3c12 (stereo not given)
[1]
  inhibition: 11.6%

## C=Cc1ncc(OC)c2c3ccccc3n(OC)c12
[1]
  inhibition: 33.5%

## Cc1c2n(C)ccc3c-2n(c(=O)c1=O)c1ccccc31
[2]
  inhibition: 26.5%
[3]
  inhibition: 23.3%
[4]
  IC50: 24.7 µM
[5]
  inhibition: 24.4%
[6]
  Ki: 19.9 µM
[7]
  Ratio: 3.5
[8]
  inhibition: 49.7%
[9]
  Ratio: 1.9
[10]
  Ratio: 3.8
[11]
  Ratio: 3.8
[12]
  inhibition: 92.1%

## CCn1ccc2c3n(c(=O)c(=O)c(OC)c1-3)c1ccccc21
[1]
  inhibition: 43.6%

## O=Cc1nccc2c1[nH]c1ccccc12
[1]
  inhibition: 9.8%

## CCOC(=O)c1nccc2c1[nH]c1ccccc12
[1]
  inhibition: 26.9%

## COc1c(OC(C)=O)c(=O)n2c3ccccc3c3ccnc1c32
[1]
  inhibition: 68.8%

## O=C(O)CCc1nccc2c1[nH]c1ccccc12
[1]
  inhibition: 39.3%

## COc1c(OC)c2nccc3c4ccccc4n(c1=O)c23
[1]
  inhibition: 26.5%

## COc1c(O)c(=O)n2c3ccccc3c3ccnc1c32
[1]
  inhibition: 42.8%

## COc1c(OC)c2nc(O)cc3c4ccccc4n(c1=O)c23
[1]
  inhibition: 81.9%

## Cn1c(=O)cc2c3ccccc3n3c(=O)ccc1c23
[1]
  inhibition: 33.6%

## CCCCn1ccc2c3n(c(=O)c(=O)c(OC)c1-3)c1ccccc21
[1]
  inhibition: 11.7%

## COCc1c2[nH]c3ccccc3c2cc[n+]1[O-]
[1]
  inhibition: 59%

## COc1c(O)c2nccc3c4ccccc4n(c1=O)c23
[1]
  inhibition: 55.9%

## COC(=O)/C=C/C(=O)c1ncc(OC)c2c1[nH]c1c(OC)cccc12
[1]
  inhibition: 21%

## O=c1ccc2nccc3c4c(O)cccc4n1c23
[1]
  inhibition: 50.6%

## CCc1c2[nH]c3ccccc3c2cc[n+]1[O-]
[1]
  inhibition: 4.3%
